Where a chain is given by its changes, count along the chain named. In names and notes the source's numbering stands.
B1: IDH1/IDH2 (Saccharomyces cerevisiae S288C) (protein)
chain 1: ATAAQAERTLPKKYGGRFTVTLIPGDGVGKEITDSVRTIFEAENIPIDWETINIKQTDHKEGVYEAVESLKRNKIGLKGLWHTPADQTGHGSLNVALRKQLDIYANVALFKSLKGVKTRIPDIDLIVIRENTEGEFSGLEHESVPGVVESLKVMTRPKTERIARFAFDFAKKYNRKSVTAVHKANIMKLGDGLFRNIITEIGQKEYPDIDVSSIIVDNASMQAVAKPHQFDVLVTPSMYGTILGNIGAALIGGPGLVAGANFGRDYAVFEPGSRHVGLDIKGQNVANPTAMILSSTLMLNHLGLNEYATRISKAVHETIAEGKHTTRDIGGSSSTTDFTNEIINKLSTM
chain 2: ATVKQPSIGRYTGKPNPSTGKYTVSFIEGDGIGPEISKSVKKIFSAANVPIEWESCDVSPIFVNGLTTIPDPAVQSITKNLVALKGPLATPIGKGHRSLNLTLRKTFGLFANVRPAKSIEGFKTTYENVDLVLIRENTEGEYSGIEHIVCPGVVQSIKLITRDASERVIRYAFEYARAIGRPRVIVVHKSTIQRLADGLFVNVAKELSKEYPDLTLETELIDNSVLKVVTNPSAYTDAVSVCPNLYGDILSDLNSGLSAGSLGLTPSANIGHKISIFEAVHGSAPDIAGQDKANPTALLLSSVMMLNHMGLTNHADQIQNAVLSTIASGPENRTGDLAGTATTSSFTEAVIKRL
B2: IDH1^G15D/IDH2: full-length IDH1 with G15D substitution plus IDH2; stable tetramer (protein)
chain 1: B1 chain 1 with G15D
chain 2: B1 chain 2
modifications: left off: histidine tag, C-terminal, kept
B3: ^-5IDH1/IDH2: IDH with five residues truncated from the amino terminus of IDH1; octameric (protein)
chain 1: AERTLPKKYGGRFTVTLIPGDGVGKEITDSVRTIFEAENIPIDWETINIKQTDHKEGVYEAVESLKRNKIGLKGLWHTPADQTGHGSLNVALRKQLDIYANVALFKSLKGVKTRIPDIDLIVIRENTEGEFSGLEHESVPGVVESLKVMTRPKTERIARFAFDFAKKYNRKSVTAVHKANIMKLGDGLFRNIITEIGQKEYPDIDVSSIIVDNASMQAVAKPHQFDVLVTPSMYGTILGNIGAALIGGPGLVAGANFGRDYAVFEPGSRHVGLDIKGQNVANPTAMILSSTLMLNHLGLNEYATRISKAVHETIAEGKHTTRDIGGSSSTTDFTNEIINKLSTM
chain 2: B1 chain 2
modifications: left off: histidine tag, C-terminal, kept
B4: ^-5IDH1^D168A/IDH2 enzyme (complex, yeast)
chain 1: B3 chain 1 with D163A
chain 2: B1 chain 2
B5: IDH1^G15D/IDH2 enzyme (complex, yeast)
chain 1: B1 chain 1 with G15D
chain 2: B1 chain 2
B6: ^-5IDH1^G15A/IDH2 enzyme (complex, yeast)
chain 1: B3 chain 1 with G10A
chain 2: B1 chain 2
B7: ^-5IDH1^G15D/IDH2: truncated -5 IDH1 with G15D replacement plus IDH2; tetrameric (protein)
chain 1: B3 chain 1 with G10D
chain 2: B1 chain 2
modifications: left off: histidine tag, C-terminal, kept
B8: ^-5IDH1^D168K/IDH2: truncated -5 IDH1 with D168K replacement plus IDH2; tetrameric (protein)
chain 1: B3 chain 1 with D163K
chain 2: B1 chain 2
modifications: left off: histidine tag, C-terminal, kept
B9: wild-type IDH1/IDH2 enzyme (yeast NAD+-specific isocitrate dehydrogenase) (complex)
chain 1: B1 chain 1
chain 2: B1 chain 2
B10: truncated ^-5IDH1/IDH2 enzyme (complex, yeast)
chain 1: B3 chain 1
chain 2: B1 chain 2
B11: ^-5IDH1^D168K/IDH2 (Saccharomyces cerevisiae S288C; D179K) (protein)
chain 1: B3 chain 1 with D163K
chain 2: B1 chain 2
B12: ^-5IDH1^G15D/IDH2 enzyme (complex, yeast)
chain 1: B3 chain 1 with G10D
chain 2: B1 chain 2

Legend:
[1] = substrate: O=C(O)C[C@H](C(=O)O)[C@@H](O)C(=O)O; test: Apparent S0.5 for isocitrate; assay type: biochemical; details: pH 7.4; 24.0 °C
[2] = tested on: Yeast NAD+-specific isocitrate dehydrogenase (IDH); test: Kinetic analyses: isocitrate saturation velocity curves of purified IDH enzymes; assay type: biochemical; details: for Hill coef. with respect to isocitrate, − AMP: absence of AMP; for Vmax (apparent), + AMP: isocitrate velocity saturation curve; for Vmax (apparent), + AMP / Hill coef. with respect to isocitrate, + AMP: presence of 100 μM AMP
How it was run: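 His-tagged IDH purified by Ni2+-NTA, stored at −20 °C in elution buffer with 20% glycerol, quantified by A280. Assays at 24 °C used 40 mM Tris-HCl pH 7.4, 4 mM MgCl2 and 0.5 mM NAD+. D-isocitrate was varied 0–5 mM, with or without 100 μM AMP, and NADH formation was followed. Apparent S0.5 and Hill coefficients came from saturation curves, Vmax as maximum velocity per mg, over two independent experiments.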

AUC [3] = target: the molecule itself; test: AUC
AUC [4] = target: the molecule itself; test: AUC; remark: listed apart in the source
SEC = target: the molecule itself; test: SEC

Row | Molecule | K0.5 [1] | Hill coef. with respect to isocitrate, − AMP [2] | Vmax (apparent), + AMP [2] [units/mg] | Hill coef. with respect to isocitrate, + AMP [2] | further results
1 | B1 | 0.53/0.10 (±0.10/0) mM | – | – | – | –
2 | B2 | – | 2.3 | 21.9 | 2.0 | reduction in apparent Vmax relative to IDH1/IDH2 (wild-type) ([2]; relative to IDH1/IDH2): ~ 38%
3 | B3 | – | 3.1 | 30.3 | 3.5 | –
4 | B4 | – | – | – | – | stoichiometry N (AUC [3]): 8
5 | B5 | 0.60/0.13 (±0.13/0.01) mM | – | – | – | stoichiometry N (AUC [4]): 4
6 | B6 | – | – | – | – | stoichiometry N (AUC [4]): > 4
7 | B7 | – | 2.2 | 15.4 | 2.0 | reduction in apparent Vmax relative to ^-5IDH1/IDH2 [2]: ~ 50%
8 | B8 | – | 2.2 | 15.3 | 2.0 | reduction in apparent Vmax relative to ^-5IDH1/IDH2 [2]: ~ 50%
9 | B9 | – | – | – | – | stoichiometry N (AUC [3]): 8
10 | B10 | 0.52/0.11 (±0.04/0.01) mM | – | – | – | stoichiometry N (SEC): 8
11 | B11 | 0.61/0.13 (±0.13/0.04) mM | – | – | – | –
12 | B12 | 0.64/0.14 (±0.03/0.04) mM | – | – | – | stoichiometry N (SEC): 4
